In brackets after ≈: the same amount, converted by molar mass. Activity calls are given as the source filed them. No cut-off for these calls is given here. Where a SMILES comes first, the peptide text is derived from it. [ ]: non-standard residue; d: D form. 3Abz = Nc1cccc(C(=O)O)c1; Orn = NCCC[CH](N)C(=O)O
How the values were obtained:
[1] = tested on: Staphylococcus aureus; test: Antibacterial activity against methicillin-resistant Staphylococcus aureus ATCC BAA-1720 assessed as growth inhibition after 18 hrs by CLSI microdilution broth assay; type: functional; conditions: ATCC BAA-1720, 18 h
Outline: (§1)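 Modified CLSI broth microdilution in Mueller-Hinton broth. Wells held 90 µL of about 2 × 10^5 CFU/mL inoculum plus 10 µL of serially diluted peptidomimetic, range 0.7-100 µg/mL. Plates were incubated overnight with agitation at 37 °C and absorbance read at 600 nm after 18 h. Controls: inoculum without compound, and uninoculated broth. Run in triplicate.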

[2] = tested on: alpha chymotrypsin; test: Proteolytic stability assessed as alpha chymotrypsin (unknown origin)-mediated compound degradation by measuring compound remaining after 4 days by RP-HPLC analysis; type: ADME; conditions: human, read-out: Stability
Outline: (§2)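 Compound at 1 mg/mL in 0.1 M NH4HCO3 (pH 8.2) combined with trypsin or α-chymotrypsin solution (1 mg enzyme per 50 mL of the same buffer) at 37 °C. Aliquots taken over time and quenched with 10% formic acid. Remaining compound quantified by C18 RP-HPLC. An enzyme-free control was run for each test.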

[3] = tested on: Bacillus subtilis; test: Antibacterial activity against Bacillus subtilis MTCC 2763 assessed as growth inhibition after 18 hrs by CLSI microdilution broth assay; type: functional; conditions: MTCC 2763, 18 h
[4] = Selectivity ratio of HC50 for hemolysis in human RBC to MIC for Staphylococcus aureus
[5] = tested on: Pseudomonas aeruginosa; test: Antibacterial activity against Pseudomonas aeruginosa MTCC 2295 assessed as growth inhibition after 18 hrs by CLSI microdilution broth assay; type: functional; conditions: MTCC 2295, 18 h
[6] = tested on: Staphylococcus epidermidis; test: Antibacterial activity against methicillin-resistant Staphylococcus epidermidis ATCC 51625 assessed as growth inhibition after 18 hrs by CLSI microdilution broth assay; type: functional; conditions: ATCC 51625, 18 h; outline: as §1
[7] = tested on: Escherichia coli; test: Antibacterial activity against Escherichia coli MTCC 723 assessed as growth inhibition after 18 hrs by CLSI microdilution broth assay; type: functional; conditions: MTCC 723, 18 h
[8] = Stability in human plasma assessed as compound degradation after 30 mins by RP-HPLC analysis; type: ADME, cell-free; conditions: read-out: Drug degradation
Outline: (§3)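 Compound (1 mg/mL stock in water; 50 µL) added to 1 mL fresh heparinized human plasma and held at 37 °C. Samples taken at 30 min, 1, 2, 6, 12 and 24 h. Proteins precipitated with 95% ethanol, cooled at 4 °C for 15 min and centrifuged at 18,000 g. Supernatant analyzed by RP-HPLC with UV detection at 280 nm.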

[9] = tested on: HaCaT; test: Cytotoxicity against human HaCaT cells at 100 to 500 ug/ml after 24 hrs by LDH release assay; type: cell-based
Outline: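 HaCaT cells (DMEM with 10% FBS, 37 °C, 5% CO2) seeded for 24 h, then treated with varying concentrations for 24 h. LDH measured at 490 nm in both supernatant and trypsinized cell lysate with a non-radioactive kit. % release = supernatant/(supernatant + lysate) × 100. Two independent experiments in triplicate.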

[10] = Induction of hemolysis in human RBC assessed as hemoglobin release after 1 hr by microtiter plate reader analysis; type: cell-based, Erythrocyte; conditions: for HC10: erythrocyte, 1 h; for HC50 at 1 h: red blood cells
Outline: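 Freshly isolated human RBCs washed three times in PBS (35 mM phosphate, 150 mM NaCl, pH 7.2) and used as a 4% (v/v) suspension. Mixed 1:1 with twofold serial dilutions of compound, incubated 1 h at 37 °C without agitation, then centrifuged. Supernatant A540 read. PBS defined 0% and 1% Triton X-100 defined 100% lysis; HC50 and HC10 derived.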

[11] = tested on: Plasma; test: Stability in human plasma assessed as compound degradation after 12 hrs by RP-HPLC analysis; type: ADME, cell-free; outline: as §3
[12] = tested on: Staphylococcus aureus; test: Antibacterial activity against Staphylococcus aureus MTCC 3160 assessed as growth inhibition after 18 hrs by CLSI microdilution broth assay; type: functional; conditions: MTCC 3160, 18 h
[13] = Retention time of the compound by HPLC analysis; type: physicochemical
Outline: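 Analytical RP-HPLC on a C18 column (5 µm, 4.6 × 250 mm) at room temperature. Run a linear gradient of 0.5-60% acetonitrile containing 0.05% TFA against water containing 0.05% TFA at 0.5 mL/min.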

[14] = tested on: HaCaT; test: Cytotoxicity against human HaCaT cells assessed as decrease in cell viability after 24 hrs by MTT assay; type: cell-based
Outline: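 HaCaT keratinocytes grown as a monolayer in DMEM with 10% FBS and penicillin/streptomycin, 37 °C, 5% CO2. Seeded 24 h, then exposed to compound for 24 h. MTT (5 mg/mL stock in PBS) added for 4 h; formazan dissolved in isopropanol and read at 570 nm. Growth inhibition calculated relative to medium-only controls. Two independent experiments in triplicate.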

[15] = (§4) Stability in human plasma assessed as compound degradation after 24 hrs by RP-HPLC analysis; type: ADME, cell-free; conditions: read-out: Drug degradation; outline: as §3
[16] = tested on: trypsin; test: Proteolytic stability assessed as trypsin (unknown origin)-mediated compound degradation by measuring compound remaining after 4 days by RP-HPLC analysis; type: ADME; conditions: human, trypsin; read-out: Stability; outline: as §2
[17] = tested on: Lipid bilayer; test: Membrane permeabilization in bacterial membrane model consisting large unilamellar vesicle of dipalmitoylphosphatidylcholine:dipalmitoylphosphatidylglycerol at ratio of 7:3 assessed as calcein release at 15 ug/ml after 20 mins by fluorescence assay; type: cell membranes
Outline: (§5)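 LUVs of DPPC:DPPG 7:3 (w/w) loaded with 70 mM calcein (150 mM NaCl, 0.1 mM EDTA, pH 7.4). Made by freeze-thaw and extrusion through 100 nm filters; free dye removed on Sephadex G-50; diameter 110-130 nm. Diluted to 40 µM lipid and exposed to 5-15 µg/mL compound. Fluorescence read at ex 490/em 520 nm each minute for 20 min, then every 10 min. Triton X-100 defined 100% release.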

[18] = Proteolytic stability assessed as alpha chymotrypsin (unknown origin)-mediated compound degradation after 24 hrs by RP-HPLC analysis; type: ADME; conditions: human; outline: as §2
[19] = tested on: Plasma; test: Stability in human plasma assessed as compound degradation after 1 hr by RP-HPLC analysis; type: ADME, cell-free; outline: as §3
[20] = tested on: Lipid bilayer; test: Membrane permeabilization in bacterial membrane model consisting large unilamellar vesicle of dipalmitoylphosphatidylcholine:dipalmitoylphosphatidylglycerol at ratio of 7:3 assessed as calcein release at 5 ug/ml after 50 mins by fluorescence assay; type: cell membranes; outline: as §5
[21] = tested on: Staphylococcus aureus; test: Induction of membrane damage in Staphylococcus aureus at 4 times MIC after 2 hrs by DAPI/propidium iodide staining based fluorescence microscopy; type: functional, organism-based
Outline: (§6)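 Stained with PI (5 µg/mL) for 15 min in the dark at 0 °C, washed, then DAPI (10 µg/mL) for 15 min in the dark at 0 °C. Untreated cells processed identically as controls. Imaged by fluorescence microscopy with a 60× oil objective.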

[22] = tested on: Staphylococcus aureus; test: Bactericidal activity against Staphylococcus aureus MTCC 3160 assessed as number of bacteria at 4 times MIC measured within 30 mins by time kill assay (reference value: 10^6 CFU/ml); type: functional
Outline: (§7)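 Time-kill assay. […] Aliquots taken at fixed intervals were serially diluted and plated on Mueller-Hinton agar. CFU were counted after 24 h at 37 °C. Two independent experiments, each in triplicate.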

[23] = tested on: Lipid bilayer; test: Membrane permeabilization in bacterial membrane model consisting large unilamellar vesicle of dipalmitoylphosphatidylcholine:dipalmitoylphosphatidylglycerol at ratio of 7:3 assessed as calcein release after 5 mins by fluorescence assay; type: cell membranes; outline: as §5
[24] = tested on: Staphylococcus aureus; test: Antibacterial activity against Staphylococcus aureus MTCC 3160 assessed as growth inhibition treated for 16 days by two-fold dilution assay; type: functional, organism-based
[25] = Membrane permeabilization in mammalian membrane model consisting large unilamellar vesicle of dipalmitoylphosphatidylcholine:cholesterol at ratio of 10:1 assessed as calcein release at 15 ug/ml after 5 mins by fluorescence assay; type: cell membranes
Outline: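 LUVs of DPPC/cholesterol 10:1 (w/w) loaded with calcein, extruded through 100 nm filters, and cleared of free dye on Sephadex G-50. Diluted to 40 µM lipid in calcein-free buffer (150 mM NaCl, 0.1 mM EDTA). Calcein release read at ex 490/em 520 nm, normalized to Triton X-100 lysis.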

[26] = tested on: Escherichia coli; test: Bactericidal activity against Escherichia coli MTCC 723 assessed as number of bacteria at 4 times MIC measured within 30 mins by time kill assay (reference value: 10^6 CFU/ml); type: functional; outline: as §7
[27] = tested on: Escherichia coli; test: Induction of membrane damage in Escherichia coli at 4 times MIC after 2 hrs by DAPI/propidium iodide staining based fluorescence microscopy; type: functional, organism-based; outline: as §6
[28] = Stability in human plasma assessed as compound degradation after 2 hrs by RP-HPLC analysis; type: ADME, cell-free; conditions: read-out: Drug degradation; outline: as §3
[29] = Proteolytic stability assessed as trypsin (unknown origin)-mediated compound degradation after 36 hrs by RP-HPLC analysis; type: ADME; conditions: human; outline: as §2
[30] = tested on: Plasma; test: as §4; type: ADME, cell-free; conditions: 24 h; outline: as §3
[31] = tested on: Staphylococcus aureus; test: Antibacterial activity against methicillin-resistant Staphylococcus aureus ATCC BAA-1720 assessed as growth inhibition treated for 16 days by two-fold dilution assay; type: functional, organism-based
Outline: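 Serial-passage resistance study. Start from the initial MIC by broth microdilution, then expose cells to doubling dilutions in triplicate wells. After each 18 h incubation, pool the wells with the highest concentration still showing visible growth and re-inoculate at about 2 × 10^6 CFU/mL.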

Row | Structure (SMILES) | MIC [1] [µg/mL] | remaining at 96 h [2] [%] | MIC [3] [µg/mL] | Selectivity ratio [4] | MIC [5] [µg/mL] | MIC [6] [µg/mL] | MIC [7] [µg/mL] | metabolised at 0.5 h [8] [%] | Activity [9] | HC10 [10] [µg/mL] | HC50 at 1 h [10] [µg/mL] | MIC [12] [µg/mL] | Retention_time [13] [min] | Activity [14] | remaining at 96 h [16] [%] | Stability [30] | also measured
1 | N=C(N)NCCCC(NC(=O)C(Cc1c[nH]c2ccccc12)NC(=O)C(Cc1c[nH]c2ccccc12)NC(=O)C(CCCNC(=N)N)NC(=O)C(N)Cc1c[nH]c2ccccc12)C(N)=O (configuration not stated) (H-WRWWR-NH2; configuration not given here) | 17.5 (≈ 19.7 µM) | 44 | 50 (≈ 56.3 µM) | 13.3 | 70 (≈ 78.8 µM) | 20 (≈ 22.5 µM) | 40 (≈ 45 µM) | 5.31 | Toxic | 60 | 200 | 15 (≈ 16.9 µM) | 30.604 | Dose-dependent effect | 21 |  | Stability [11]: Stable; metabolised at 24 h [15]: 18%
2 | N=C(N)NCCCC(NC(=O)C(Cc1c[nH]c2ccccc12)NC(=O)c1cccc(NC(=O)C(Cc2c[nH]c3ccccc23)NC(=O)C(CCCNC(=N)N)NC(=O)C(N)Cc2c[nH]c3ccccc23)c1)C(N)=O (configuration not stated) (H-WRW[3Abz]WR-NH2; configuration not given here) | 5.5 (≈ 5.46 µM) | 70 | 20 (≈ 19.9 µM) | 62 | 12.5 (≈ 12.4 µM) | 5 (≈ 4.96 µM) | 7.5 (≈ 7.45 µM) |  | Toxic | 80 | 310 | 5 (≈ 4.96 µM) | 27.34 | Dose-dependent effect | 65 | Stable | Activity [17]: 47%; Stability [18]: Stable; Stability [19]: Stable; Activity [20]: 19%; Activity [21]: Active; CFU/ml [22]: 1000; Activity [23]: Dose-dependent effect; inhibition [24]: Active; Activity [25]: inactive; CFU/ml [26]: 1000; Activity [27]: Active; metabolised at 2 h [28]: 6.58%; Stability [29]: Stable; inhibition [31]: Active
3 | NCCCC(NC(=O)C(Cc1c[nH]c2ccccc12)NC(=O)C(Cc1c[nH]c2ccccc12)NC(=O)C(CCCN)NC(=O)C(N)Cc1c[nH]c2ccccc12)C(N)=O (configuration not stated) (H-W[Orn]WW[Orn]-NH2; configuration not given here) | 50 (≈ 62.2 µM) | 44 | 120 (≈ 149 µM) | 4.5 | 150 (≈ 187 µM) | 70 (≈ 87.1 µM) | 70 (≈ 87.1 µM) | 4.72 | Toxic | 65 | 225 | 50 (≈ 62.2 µM) | 28.309 | Dose-dependent effect | 82 | Stable | 
4 | NCCCC(N)C(=O)NC(CCCN)C(=O)NC(Cc1c[nH]c2ccccc12)C(=O)NC(Cc1c[nH]c2ccccc12)C(=O)NC(CCCN)C(N)=O (configuration not stated) (H-[Orn][Orn]WW[Orn]-NH2; configuration not given here) | 100 (≈ 137 µM) |  | 100 (≈ 137 µM) | 4.42 | 150 (≈ 205 µM) | 100 (≈ 137 µM) | 120 (≈ 164 µM) |  |  | 100 | 310 | 70 (≈ 95.6 µM) | 26.672 |  |  |  | 
5 | NCCCC(N)C(=O)NC(CCCN)C(=O)NC(Cc1c[nH]c2ccccc12)C(=O)Nc1cccc(C(=O)NC(Cc2c[nH]c3ccccc23)C(=O)NC(CCCN)C(N)=O)c1 (configuration not stated) (H-[Orn][Orn]W[3Abz]W[Orn]-NH2; configuration not given here) | 10.2 (≈ 12 µM) |  | 40 (≈ 47 µM) | 60 | 50 (≈ 58.8 µM) | 12.5 (≈ 14.7 µM) | 40 (≈ 47 µM) |  |  | 120 | 450 | 7.5 (≈ 8.81 µM) | 24.231 |  |  |  | 
